Data as given in ChEMBL document CHEMBL3259600, “Synthesis and biological evaluation of some new pyrazoline substituted benzenesulfonylurea/thiourea derivatives as anti-hyperglycaemic agents and aldose reductase inhibitors” (Eur J Med Chem, 2014).

What was measured:
Rattus norvegicus = test: Antihyperglycemic activity in glucose-fed hyperglycaemic Wistar albino rat assessed as inhibition of postprandial hyperglycemia at 0.05 mM/kg, po administered via gavage 30 mins prior to glucose challenge measured 60 mins after glucose load; type: functional; design: scale not given: the % may be the effect or the level left
Summary of the method: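 Rats fasted at least 16 h with water available, groups of six. Vehicle 1% w/v CMC in distilled water, 10 ml/kg, given orally. Glucose load 3 g/kg 30 min after treatment. Retro-orbital blood sampled just before and 60 min after the load. Glucose tolerance by AUC, percent activity from AUC against vehicle group, Dunnett's test.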

[1] = Retardation factor of the compound using toulene-ethyl acetate-formic acid at ratio of 5:4:1 as solvent system by thin layer chromatography; type: physicochemical
[2] = target: Aldo-keto reductase family 1 member B1 (Rattus norvegicus, UniProt P07943); test: Inhibition of aldose reductase in rat lens by spectrophotometer analysis
Summary of the method: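 Crude enzyme from rat lens homogenized in 9 volumes 100 mM potassium phosphate pH 6.2, spun 15,000 × g for 30 min at 4 °C, supernatant used. Assay in 50 mM potassium phosphate pH 6.2 with 0.4 M lithium sulphate, 5 mM β-mercaptoethanol, 10 mM DL-glyceraldehyde, 0.1 mM NADPH, at 37 °C. DMSO-dissolved compound preincubated 5 min, reaction started with NADPH, read spectrophotometrically, triplicate. IC50 by non-linear regression of % inhibition vs log concentration.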

[3] = Retardation factor of the compound using chloroform-acetone at ratio of 9:1 as solvent system by thin layer chromatography; type: physicochemical
[4] = Retardation factor of the compound using chloroform-acetone at ratio of 8:2 as solvent system by thin layer chromatography; type: physicochemical

| Compound | Activity (Rattus norvegicus) | Rf [1] | IC50 ([2]; read-out: IC50) | Rf [3] | IC50 [2] | Rf [4] |
| --- | --- | --- | --- | --- | --- | --- |
| CN(C)c1ccc(C2=NN(c3ccc(S(=O)(=O)NC(=S)NCc4ccccc4)cc3)C(c3ccccc3)C2)cc1 (centres undefined) | 24.2% | 0.88 | 0.0901 µM | – | – | – |
| CN(C)c1ccc(C2=NN(c3ccc(S(=O)(=O)NC(=S)NC4CCCCC4)cc3)C(c3ccccc3)C2)cc1 (centres undefined) | 2.7% | 0.97 | 0.0178 µM | – | – | – |
| CCCCNC(=S)NS(=O)(=O)c1ccc(N2N=C(c3ccc(N(C)C)cc3)CC2c2ccccc2)cc1 (centres undefined) | 10.5% | 0.88 | 0.043 µM | – | – | – |
| COc1cc(C2CC(c3ccc(N(C)C)cc3)=NN2c2ccc(S(=O)(=O)NC(=O)NCc3ccccc3)cc2)cc(OC)c1OC (centres undefined) | 29.3% | – | – | 0.83 | – | – |
| CN(C)c1ccc(C2=NN(c3ccc(S(=O)(=O)NC(=O)NCc4ccccc4)cc3)C(c3ccccc3Cl)C2)cc1 (centres undefined) | 4.7% | 0.79 | – | – | Not Active | – |
| COc1ccc(C2CC(c3ccc(N(C)C)cc3)=NN2c2ccc(S(=O)(=O)NC(=O)NCc3ccccc3)cc2)cc1 (centres undefined) | 17.5% | 0.7 | – | – | Not Active | – |
| CN(C)c1ccc(C2=NN(c3ccc(S(=O)(=O)NC(=O)NCc4ccccc4)cc3)C(c3ccc(Cl)cc3)C2)cc1 (centres undefined) | 6.7% | 0.78 | – | – | – | – |
| CN(C)c1ccc(C2=NN(c3ccc(S(=O)(=O)NC(=S)NCc4ccccc4)cc3)C(c3ccc(Cl)cc3)C2)cc1 (centres undefined) | 4.2% | 0.87 | – | – | – | – |
| COc1ccc(C2CC(c3ccc(N(C)C)cc3)=NN2c2ccc(S(=O)(=O)NC(=O)NCc3ccccc3)cc2)cc1OC (centres undefined) | 18% | 0.56 | – | – | – | – |
| COc1ccc(C2CC(c3ccc(N(C)C)cc3)=NN2c2ccc(S(=O)(=O)NC(=S)NCc3ccccc3)cc2)cc1 (centres undefined) | 11.7% | 0.65 | – | – | – | – |
| COc1cc(C2CC(c3ccc(N(C)C)cc3)=NN2c2ccc(S(=O)(=O)NC(=S)NCc3ccccc3)cc2)cc(OC)c1OC (centres undefined) | 28.6% | 0.92 | – | – | – | – |
| CCCCNC(=S)NS(=O)(=O)c1ccc(N2N=C(c3ccc(N(C)C)cc3)CC2c2ccc(OC)cc2)cc1 (centres undefined) | 17.2% | 0.9 | – | – | – | – |
| Cc1ccc(C2CC(c3ccc(N(C)C)cc3)=NN2c2ccc(S(=O)(=O)NC(=O)NCc3ccccc3)cc2)cc1 (centres undefined) | 12% | – | – | – | – | 0.88 |
| Cc1ccc(S(=O)(=O)NC(=O)NN2CC3CCCC3C2)cc1 (centres undefined) [GLICLAZIDE] | 25.4% | – | – | – | – | – |
| Cc1ccc(C2CC(c3ccc(N(C)C)cc3)=NN2c2ccc(S(=O)(=O)NC(=S)NCc3ccccc3)cc2)cc1 (centres undefined) | 21.7% | – | 0.0699 µM | 0.9 | – | – |
| CN(C)c1ccc(C2=NN(c3ccc(S(=O)(=O)NC(=S)NCc4ccccc4)cc3)C(c3ccccc3Cl)C2)cc1 (centres undefined) | 15.3% | 0.75 | 0.085 µM | – | – | – |
| CN(C)c1ccc(C2=NN(c3ccc(S(=O)(=O)NC(=O)NCc4ccccc4)cc3)C(c3ccccc3)C2)cc1 (centres undefined) | 15.5% | 0.85 | – | – | Not Active | – |
| CCCCNC(=S)NS(=O)(=O)c1ccc(N2N=C(c3ccc(N(C)C)cc3)CC2c2ccc(Cl)cc2)cc1 (centres undefined) | 18.9% | 0.66 | 0.0175 µM | – | – | – |
